pIC50: −log10 of the molar value. Calls of active or inactive are those of the source. The rule behind the calls is not given here.
Experiments:
Trypanosoma cruzi [1] = assay: Antitrypanosomal activity against Trypanosoma cruzi Sylvio X-10 amastigotes infected in African green monkey Vero cells assessed as eradication of amastigotes after 5 days by Giemsa staining-based assay; type: functional, organism-based; details: Sylvio X-10, Vero, 120 h
How it was run: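 VERO cells in RPMI 1640 with 10% hiFCS were allowed to adhere for 24 h at 37 °C in 5% CO₂, then infected with tissue-derived trypomastigotes at 10:1. Free parasites were washed off after 24 h, and cultures were treated at five compound doses (text gives 72 h / 5 days). Cultures were methanol-fixed and Giemsa-stained, and infected cells were counted among 300. Quadruplicates were run in three independent experiments. IC50/IC90 were obtained by sigmoidal regression.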

Trypanosoma cruzi [2] = assay: Antitrypanosomal activity against Trypanosoma cruzi Dm 28c epimastigotes assessed as growth inhibition after 5 days; type: functional, organism-based; details: 120 h
[3] = Stability of the compound in eumulgin HRE 40, sodium oleate, soya phosphatidylcholine, cholesterol, and phosphate buffer at pH 7.4 at 4 degC; type: physicochemical
How it was run: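 Storage stability of the compound in vehicle V2, a microemulsion of surfactant (Eumulgin HRE 40/sodium oleate/soya phosphatidylcholine, 10%), cholesterol oil phase (10%) and pH 7.4 phosphate buffer (80%), followed over 1 week at 4 °C.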

[4] = Stability of the compound in aqueous solution assessed as compound remaining at 1 mM at pH 6 after 1 hr by TLC analysis; type: physicochemical; details: aqueous solution, pH 6; read-out: Stability
How it was run: (§1)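 DMSO stocks diluted to final 1 mM in KCl·HCl pH 1.0, citrate pH 6.0, Tris·HCl pH 7.4 or borax·HCl pH 9.0 buffer. Incubated 1 h at 37 °C, then ethyl acetate extracts checked by TLC for decomposition products.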

Salmonella typhimurium [5] = assay: Mutagenic activity in Salmonella typhimurium TA1537 at 0.06 to 5 ug/plate by Ames test; type: toxicity, organism-based; details: salmonella enterica subsp. enterica serovar typhimurium
How it was run: (§2)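 Direct plate incubation on minimal glucose agar (Vogel-Bonner E). Compound toxicity to the bacteria was checked first. DMSO solutions were tested at five consecutive 3-fold dilutions, starting from the highest non-toxic dose, in triplicate, without metabolic activation. DMSO served as negative control. Revertants were counted manually; mutagenic = revertants at least double the negative control at two or more consecutive doses.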

Salmonella typhimurium [6] = assay: Mutagenic activity in Salmonella typhimurium TA100 at 0.06 to 5 ug/plate by Ames test; type: toxicity, organism-based; details: salmonella enterica subsp. enterica serovar typhimurium; how it was run: as §2
Salmonella typhimurium [7] = assay: Mutagenic activity in Salmonella typhimurium TA100 at 0.06 to 5 ug/plate by Ames test in presence of mouse liver S9 fraction; type: toxicity, organism-based; details: salmonella enterica subsp. enterica serovar typhimurium
How it was run: (§3)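 Plate-incorporation Ames test on minimal glucose agar with 500 μL Aroclor-treated mouse liver S9 added. DMSO solutions were tested at five consecutive 3-fold dilutions from the highest non-toxic dose, in triplicate, with a DMSO negative control. Revertants were counted manually; a compound was scored mutagenic when revertants were at least twice the negative control for two or more consecutive doses.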

Salmonella typhimurium [8] = assay: Mutagenic activity in Salmonella typhimurium TA1537 at 0.06 to 5 ug/plate by Ames test in presence of mouse liver S9 fraction; type: toxicity, organism-based; details: salmonella enterica subsp. enterica serovar typhimurium; how it was run: as §3
[9] = Stability of the compound in aqueous solution assessed as compound remaining at 1 mM at pH 9 after 1 hr by TLC analysis; type: physicochemical; details: aqueous solution, pH 9; read-out: Stability; how it was run: as §1
Trypanosoma cruzi [10] = assay: Antitrypanosomal activity against Trypanosoma cruzi Sylvio X-10 amastigotes infected in African green monkey Vero cells assessed as eradication of amastigotes at 5 uM after 5 days by optical microscopic analysis; type: functional, organism-based; details: in the assay text read “after 72 hrs” for “after 5 days”
How it was run: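 VERO cells infected with Sylvio X-10 parasites were treated with 5 μM compound and examined by optic microscopy after 72 h of incubation for intracellular amastigotes and trypomastigotes.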

Salmonella typhimurium [11] = assay: Mutagenic activity in Salmonella typhimurium TA102 at 0.06 to 5 ug/plate by Ames test; type: toxicity, organism-based; details: salmonella enterica subsp. enterica serovar typhimurium; how it was run: as §2
[12] = Stability of the compound in aqueous solution assessed as compound remaining at 1 mM at pH 7.4 after 1 hr by TLC analysis; type: physicochemical; details: aqueous solution, pH 7.4; read-out: Stability; how it was run: as §1
Salmonella typhimurium [13] = assay: Mutagenic activity in Salmonella typhimurium TA102 at 0.06 to 5 ug/plate by Ames test in presence of mouse liver S9 fraction; type: toxicity, organism-based; details: salmonella enterica subsp. enterica serovar typhimurium; how it was run: as §3
[14] = Stability of the compound in aqueous solution assessed as compound remaining at 1 mM at pH 1 after 1 hr by TLC analysis; type: physicochemical; details: read-out: Stability; how it was run: as §1
Salmonella typhimurium [15] = assay: Mutagenic activity in Salmonella typhimurium TA98 at 3.1 to 250 ug/plate by Ames test in presence of mouse liver S9 fraction; type: toxicity, organism-based; details: salmonella enterica subsp. enterica serovar typhimurium
How it was run: (§4)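 Ames plate-incorporation assay with S. typhimurium TA98 in Vogel-Bonner E minimal glucose agar. Toxicity toward the bacteria was checked first. DMSO solutions were run in triplicate at five consecutive third-dilutions, starting at the highest non-toxic dose. Positive controls were 4-nitro-o-phenylenediamine (20.0 μg/plate) and 2-aminofluorene (10.0 μg/plate); DMSO was the negative control. Revertants were counted manually. A compound was called mutagenic when revertants were at least twice the negative control at two or more consecutive doses.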

[16] = Selectivity index, ratio of IC50 for human RBC to IC50 for Trypanosoma cruzi Sylvio X-10 amastigotes
How it was run: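 Hemolysis: washed human erythrocytes (2% w/v in PBS) incubated 24 h at 37 °C with compound at final 50, 100 and 200 μM. Ten replicates per concentration. Hemoglobin release read at 405 nm against water lysis as 100%; amphotericin B 1.5 μM was the positive control. SI = IC50 red cells / parasite IC50 (Sylvio X-10 amastigotes or Tulahuen 2 epimastigotes).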

Salmonella typhimurium [17] = assay: Mutagenic activity in Salmonella typhimurium TA1535 at 0.06 to 5 ug/plate by Ames test; type: toxicity, organism-based; details: salmonella enterica subsp. enterica serovar typhimurium; how it was run: as §2
Trypanosoma cruzi [18] = assay: Antitrypanosomal activity against Trypanosoma cruzi Tulahuen 2 epimastigotes assessed as growth inhibition after 5 days; type: functional, organism-based; details: Trypanosoma cruzi, Tulahuen 2, 120 h
How it was run: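 Epimastigotes were grown axenically at 28 °C in BHI-tryptose with 5% FBS and seeded from a 5–7 day culture at 1 × 10⁶ cells/mL. Drug from a DMSO stock was added (final DMSO ≤0.4%; the control contained 0.4% DMSO). Duplicates were run. A600 was read at day 5, and % inhibition was calculated relative to day-0 and control readings. IC50 = concentration that halves the absorbance ratio.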

[19] = Selectivity index, ratio of IC50 for mouse J774.1 cells to IC50 for Trypanosoma cruzi Sylvio X-10 amastigotes; type: toxicity; details: read-out: Ratio IC50
How it was run: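 J774.1 macrophages grown in DMEM with 10% heat-inactivated FCS and allowed to attach 48 h, then exposed 48 h at 37 °C to 12.5–400.0 μM. Triplicates. MTT 0.1 mg/mL for 3 h, read at 560 nm; IC50 by linear regression against the solvent control. SI = IC50 J774.1 / parasite IC50 (Sylvio X-10 amastigotes or Tulahuen 2 epimastigotes, the latter measured by A600 growth inhibition at day 5).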

[20] = Selectivity index, ratio of IC50 for African green monkey Vero cells to IC50 for Trypanosoma cruzi Sylvio X-10 amastigotes; type: toxicity, cell-based; details: read-out: Ratio IC50
How it was run: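 VERO cytotoxicity: cells exposed 48 h at 37 °C, 5% CO2 to serial dilutions from a maximum of 2000 μM (DMSO stocks; DMSO <0.1% control); growth inhibition read by MTT at 570 nm. Amastigote IC50: Sylvio X-10-infected VERO cells, five doses, infected cells counted among 300 (Giemsa), quadruplicate, three experiments, sigmoidal fit. SI = IC50 VERO / IC50 amastigote.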

Salmonella typhimurium [21] = assay: Mutagenic activity in Salmonella typhimurium TA1535 at 0.06 to 5 ug/plate by Ames test in presence of mouse liver S9 fraction; type: toxicity, organism-based; details: salmonella enterica subsp. enterica serovar typhimurium; how it was run: as §3
Salmonella typhimurium [22] = assay: Mutagenic activity in Salmonella typhimurium TA98 at 3.1 to 250 ug/plate by Ames test; type: toxicity, organism-based; details: salmonella enterica subsp. enterica serovar typhimurium; how it was run: as §4

Q: With `Br.C=CCn1c(-c2ccccc2)cs\c1=N/N=C/C=C/c1ccco1.O` as the compound, how does the pIC50 (Trypanosoma cruzi [1]) read?
A: > 6.62

Q: And the pIC50 (Trypanosoma cruzi [2])?
A: 5.40

Q: And the Stability [3]?
A: Stable

Q: What about the remaining at 1 h, 1000 µM [4] of the same compound?
A: > 95%

Q: What about the Activity (Salmonella typhimurium [5]) of the same compound?
A: Non-toxic

Q: What about the Activity (Salmonella typhimurium [6]) of the same compound?
A: Non-toxic

Q: And the Activity (Salmonella typhimurium [7])?
A: Non-toxic

Q: What about the Activity (Salmonella typhimurium [8]) of the same compound?
A: Non-toxic

Q: And the remaining at 1 h, 1000 µM [9]?
A: > 95%

Q: What about the Activity (Trypanosoma cruzi [10]) of the same compound?
A: Active

Q: And the Activity (Salmonella typhimurium [11])?
A: Non-toxic

Q: And the remaining at 1 h, 1000 µM [12]?
A: > 95%

Q: What about the Activity (Salmonella typhimurium [13]) of the same compound?
A: Non-toxic

Q: And the remaining at 1 h, 1000 µM [14]?
A: 90%

Q: What about the Activity (Salmonella typhimurium [15]) of the same compound?
A: Non-toxic

Q: And the Ratio IC50 [16]?
A: > 196

Q: What about the Activity (Salmonella typhimurium [17]) of the same compound?
A: Non-toxic

Q: And the pIC50 (Trypanosoma cruzi [18])?
A: 5.49

Q: What about the selectivity ratio [19] of the same compound?
A: > 120

Q: And the selectivity ratio [20]?
A: > 1000

Q: What about the Activity (Salmonella typhimurium [21]) of the same compound?
A: Non-toxic

Q: What about the Activity (Salmonella typhimurium [22]) of the same compound?
A: Non-toxic
